Measured values: ChEMBL document CHEMBL1938355, “Antimycobacterial activities of 5-alkyl (or halo)-3'-substituted pyrimidine nucleoside analogs” (Bioorg Med Chem Lett, 2012)
Converted amounts (≈) assume the structure as drawn. The source made the active and inactive calls. No cut-off for these calls is given here.

Experiments:
[1] = Cytotoxicity against human HuH7 cells by [3H]thymidine incorporation assay; format: cell-based, Huh-7
Mycobacterium avium [2] = assay: Antimycobacterial activity against Mycobacterium avium ATCC 25291 assessed as growth inhibition at 0.5 to 100 ug/ml by microplate alamar blue assay; format: functional; settings: Mycobacterium avium subsp. avium ATCC 25291
Method in brief: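 M. avium ATCC 25291 (ATCC stock) in 7H9GC medium, microplate alamar blue read-out. Compounds dissolved in DMSO at 10 mg/mL (stock), diluted in medium to final 100, 50, 25, 10, 5, 1 and 0.5 µg/mL, each in triplicate. Two independent experiments; mean percent growth inhibition reported, SD within 10% of mean.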

[3] = Cytotoxicity against human HuH7 cells by XTT assay; format: cell-based, Huh-7
Huh-7 [4] = assay: Cytotoxicity against human HuH7 cells up to 100 ug/ml by [3H]thymidine incorporation assay; format: cell-based
Huh-7 [5] = assay: Cytotoxicity against human HuH7 cells up to 100 ug/ml by XTT assay; format: cell-based
[6] = system: Mycobacterium tuberculosis; assay: Antimycobacterial activity against Mycobacterium tuberculosis H37Ra assessed as growth inhibition at 0.5 to 100 ug/ml by microplate alamar blue assay; format: functional, organism-based
Method in brief: (§1)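 Strains obtained from ATCC. Tested by microplate alamar blue assay. Compounds made up as 10 mg/mL DMSO stocks, then serially diluted in 7H9GC medium. Final test concentrations were 100, 50, 25, 10, 5, 1 and 0.5, each in triplicate. Experiments were run twice, and mean percent growth inhibition is reported.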

Mycobacterium avium [7] = assay: Antimycobacterial activity against Mycobacterium avium ATCC 25291 assessed as growth inhibition at 2 ug/ml by microplate alamar blue assay; format: functional, Mycobacterium avium subsp. avium ATCC 25291; settings: read-out: GI
[8] = system: Mycobacterium tuberculosis; assay: Antimycobacterial activity against Mycobacterium tuberculosis H37Ra assessed as growth inhibition at 0.5 to 1 ug/ml by microplate alamar blue assay; format: functional; method in brief: as §1
[9] = system: Mycobacterium tuberculosis; assay: Antimycobacterial activity against Mycobacterium tuberculosis H37Ra assessed as growth inhibition at 50 ug/ml by microplate alamar blue assay; format: functional; settings: read-out: GI; method in brief: as §1
[10] = system: Mycobacterium tuberculosis; assay: Antimycobacterial activity against Mycobacterium tuberculosis H37Ra assessed as growth inhibition at 10 ug/ml by microplate alamar blue assay; format: functional; settings: read-out: GI; method in brief: as §1
[11] = system: Mycobacterium tuberculosis; assay: Antimycobacterial activity against Mycobacterium tuberculosis H37Ra assessed as growth inhibition at 15 to 20 ug/ml by microplate alamar blue assay; format: functional
Mycobacterium avium [12] = assay: Antimycobacterial activity against Mycobacterium avium ATCC 25291 assessed as growth inhibition at 100 ug/ml by microplate alamar blue assay; format: functional, Mycobacterium avium subsp. avium ATCC 25291; settings: read-out: GI; method in brief: as §1
Mycobacterium avium [13] = assay: Antimycobacterial activity against Mycobacterium avium ATCC 25291 assessed as growth inhibition at 50 ug/ml by microplate alamar blue assay; format: functional, Mycobacterium avium subsp. avium ATCC 25291; settings: read-out: GI; method in brief: as §1
[14] = system: Mycobacterium tuberculosis; assay: Antimycobacterial activity against Mycobacterium tuberculosis H37Ra by microplate alamar blue assay; format: functional
[15] = system: Mycobacterium tuberculosis; assay: Antimycobacterial activity against Mycobacterium tuberculosis H37Ra assessed as growth inhibition at 5 ug/ml by microplate alamar blue assay; format: functional; settings: read-out: GI; method in brief: as §1
Mycobacterium avium [16] = assay: Antimycobacterial activity against Mycobacterium avium ATCC 25291 assessed as growth inhibition at 10 ug/ml by microplate alamar blue assay; format: functional, Mycobacterium avium subsp. avium ATCC 25291; settings: read-out: GI; method in brief: as §1
[17] = system: Mycobacterium tuberculosis; assay: Antimycobacterial activity against Mycobacterium tuberculosis H37Ra assessed as growth inhibition at 100 ug/ml by microplate alamar blue assay; format: functional; settings: read-out: GI; method in brief: as §1
Mycobacterium avium [18] = assay: Antimycobacterial activity against Mycobacterium avium ATCC 25291 by microplate alamar blue assay; format: functional, Mycobacterium avium subsp. avium ATCC 25291

Row | SMILES | CC50 [1] [µg/mL] | growth inhibition (GI) (Mycobacterium avium [2]) | CC50 [3] [µg/mL] | Activity (Huh-7 [4]) | Activity (Huh-7 [5]) | growth inhibition (GI) [6] | further results
1 | Cc1cn([C@H]2C[C@H](N)[C@@H](CO)O2)c(=O)[nH]c1=O [3-AMINO- 3-DEOXYTHYMIDINE] | > 100 | inactive | > 100 | Non-toxic | Non-toxic | inactive | –
2 | CCc1cn([C@H]2C[C@@H](O)[C@@H](CO)O2)c(=O)[nH]c1=O | > 100 | inactive | > 100 | Non-toxic | Non-toxic | inactive | –
3 | CCc1cn([C@H]2CC[C@@H](CO)O2)c(=O)[nH]c1=O | > 100 | inactive | > 100 | Non-toxic | Non-toxic | inactive | –
4 | CCc1cn([C@H]2C[C@H](F)[C@@H](CO)O2)c(=O)[nH]c1=O | > 100 | inactive | > 100 | Non-toxic | Non-toxic | inactive | –
5 | CO[C@H]1/C=C/O[C@@]2(C)Oc3c(C)c(O)c4c(O)c(c(/C=N/N5CCN(C)CC5)c(O)c4c3C2=O)NC(=O)/C(C)=C\C=C\[C@H](C)[C@H](O)[C@@H](C)[C@@H](O)[C@@H](C)[C@H](OC(C)=O)[C@@H]1C [RIFAMPIN] | – | – | – | – | – | – | inhibition of growth at 2 µg/mL (Mycobacterium avium [7]): 90%; growth inhibition (GI) [8]: 100%
6 | [N-]=[N+]=N[C@H]1C[C@H](n2cc(F)c(=O)[nH]c2=O)O[C@@H]1CO | > 100 | inactive | > 100 | Non-toxic | Non-toxic | inactive | –
7 | CC[C@H]1OC(=O)[C@H](C)[C@@H](O[C@H]2C[C@@](C)(OC)[C@@H](O)[C@H](C)O2)[C@H](C)[C@@H](O[C@@H]2O[C@H](C)C[C@H](N(C)C)[C@H]2O)[C@](C)(OC)C[C@@H](C)C(=O)[C@H](C)[C@@H](O)[C@]1(C)O [CLARITHROMYCIN] | – | – | – | – | – | – | inhibition of growth at 2 µg/mL (Mycobacterium avium [7]): 100%
8 | N[C@@H]1CONC1=O [CYCLOSERINE] | – | – | – | – | – | – | inhibition of growth at 50 µg/mL [9]: 100%; inhibition of growth at 10 µg/mL [10]: 60%; growth inhibition (GI) [11]: 80%; inhibition of growth at 100 µg/mL (Mycobacterium avium [12]): 100%; inhibition of growth at 50 µg/mL (Mycobacterium avium [13]): 100%; MIC50 [14]: 5 µg/mL (≈ 49 µM); inhibition of growth at 5 µg/mL [15]: 50%; inhibition of growth at 10 µg/mL (Mycobacterium avium [16]): 15%
9 | CCc1cn([C@H]2C[C@H](N=[N+]=[N-])[C@@H](CO)O2)c(=O)[nH]c1=O | > 100 | – | > 100 | Non-toxic | Non-toxic | – | inhibition of growth at 50 µg/mL [9]: 60%; inhibition of growth at 10 µg/mL [10]: 50%; inhibition of growth at 100 µg/mL [17]: 60%; MIC50 (Mycobacterium avium [18]): 10 µg/mL (≈ 35.6 µM); inhibition of growth at 100 µg/mL (Mycobacterium avium [12]): 100%; inhibition of growth at 50 µg/mL (Mycobacterium avium [13]): 60%; MIC50 [14]: 10 µg/mL (≈ 35.6 µM); inhibition of growth at 10 µg/mL (Mycobacterium avium [16]): 50%
10 | [N-]=[N+]=N[C@H]1C[C@H](n2cc(Cl)c(=O)[nH]c2=O)O[C@@H]1CO | > 100 | inactive | > 100 | Non-toxic | Non-toxic | – | inhibition of growth at 100 µg/mL [17]: 50%
11 | O=c1[nH]c(=O)n([C@H]2C[C@H](F)[C@@H](CO)O2)cc1C(F)(F)F | > 100 | – | > 100 | Non-toxic | Non-toxic | inactive | inhibition of growth at 100 µg/mL (Mycobacterium avium [12]): 25%
12 | [N-]=[N+]=N[C@H]1C[C@H](n2cc(Br)c(=O)[nH]c2=O)O[C@@H]1CO | > 100 | inactive | > 100 | Non-toxic | Non-toxic | – | inhibition of growth at 100 µg/mL [17]: 30%
13 | CCc1cn([C@H]2C[C@H](I)[C@@H](CO)O2)c(=O)[nH]c1=O | > 100 | inactive | > 100 | Non-toxic | Non-toxic | inactive | –
